Tested on: U2OS
Assay: Multiplex assay against U2OS
Type: toxicity, cell-based
Conditions: human
How it was run: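 Live cells were stained at seeding with Hoechst33342, BioTracker Green Microtubule Cytoskeleton Dye, MitoTracker Red and Annexin V Alexa Fluor 680, then imaged on a CQ1 microscope at 37°C and 5% CO2 after compound addition. CellPathfinder machine-learning gating split cells into Hoechst high-intensity objects or normal cells. Normal cells were split into healthy, pyknosed or fragmented nuclei, and pyknosed cells into mitotic or apoptotic. Tubulin, mitochondrial-mass and membrane-permeability phenotypes are per cents of healthy-nucleus cells.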

[1] = 12 h, 1 µM, compound concentration 1 uM, replicate 1
[2] = 12 h, 1 µM, compound concentration 1 uM, replicate 2
[3] = 12 h, 10 µM, compound concentration 10 uM, replicate 1
[4] = 12 h, 10 µM, compound concentration 10 uM, replicate 2
[5] = 24 h, 1 µM, compound concentration 1 uM, replicate 1
[6] = 24 h, 1 µM, compound concentration 1 uM, replicate 2
[7] = 24 h, 10 µM, compound concentration 10 uM, replicate 1
[8] = 24 h, 10 µM, compound concentration 10 uM, replicate 2
[9] = 48 h, 1 µM, compound concentration 1 uM, replicate 1
[10] = 48 h, 1 µM, compound concentration 1 uM, replicate 2
[11] = 48 h, 10 µM, compound concentration 10 uM, replicate 1
[12] = 48 h, 10 µM, compound concentration 10 uM, replicate 2

Question: What does the source list for `Cc1ccccc1C(c1ccccc1C)N1C2CCC1CC(O)(c1ccccc1)C2` (stereo unspecified)?
Answer: Population Healthy Nuclei (%) [1]: 82%; Population Mitotic Cells (%) [1]: 66%; Population Normal (%) [1]: 89%; Total Cell Count [1]: 131; Population Healthy Nuclei (%) [2]: 81%; Population Mitotic Cells (%) [2]: 50%; Population Normal (%) [2]: 90%; Total Cell Count [2]: 80; Population Healthy Nuclei (%) [3]: 73%; Population Mitotic Cells (%) [3]: 64%; Population Normal (%) [3]: 96%; Total Cell Count [3]: 158; Population Healthy Nuclei (%) [4]: 81%; Population Mitotic Cells (%) [4]: 60%; Population Normal (%) [4]: 86%; Total Cell Count [4]: 71; Population Healthy Nuclei (%) [5]: 82%; Population Mitotic Cells (%) [5]: 88%; Population Normal (%) [5]: 97%; Total Cell Count [5]: 149; Population Healthy Nuclei (%) [6]: 77%; Population Mitotic Cells (%) [6]: 80%; Population Normal (%) [6]: 95%; Total Cell Count [6]: 89; Population Healthy Nuclei (%) [7]: 74%; Population Mitotic Cells (%) [7]: 65%; Total Cell Count [7]: 201; Population Healthy Nuclei (%) [8]: 65%; Population Mitotic Cells (%) [8]: 50%; Population Normal (%) [8]: 93%; Total Cell Count [8]: 85; Population Healthy Nuclei (%) [9]: 89%; Population Mitotic Cells (%) [9]: 68%; Total Cell Count [9]: 157; Population Healthy Nuclei (%) [10]: 88%; Population Mitotic Cells (%) [10]: 87%; Population Normal (%) [10]: 97%; Total Cell Count [10]: 98; Population Healthy Nuclei (%) [11]: 71%; Population Mitotic Cells (%) [11]: 43%; Population Normal (%) [11]: 95%; Total Cell Count [11]: 289; Population Healthy Nuclei (%) [12]: 68%; Population Mitotic Cells (%) [12]: 40%; Population Normal (%) [12]: 85%; Total Cell Count [12]: 141

Reference: ChEMBL document CHEMBL4689842, “EUbOPEN Chemogenomics Library wave 1” (2021)
